An excerpt weighted towards active compounds, which were near 2.4% of everything screened.
H9c2 protect = modulators protecting cardiomyocytes from myocardial damage | H9c2 cardiomyocytes, H2O2 injury protection, ATPLite, 2 h | protection from H2O2 cell death, % at 20 µM | actives 0.63% (n = 360,000) | AID 588492;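 active means compounds giving at least 50% protection of heart cells from peroxide-induced death in the single-dose screen, raw or plate-pattern-corrected value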;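 further: 0% = DMSO wells with peroxide and 100% = DMSO wells without peroxide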
PP5 inh = PP5 (human) phosphatase inhibition; P53041; purified PP5c, OMFP substrate fluorescence; inhibition, % at 6.7 µM; actives 0.18% (n = 320,000); AID 1987;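 active means inhibition above the campaign's mean inhibition across all tested compounds plus 3 SD, cut at about 9.5% in these data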;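 further: 0% = DMSO only and 100% = 100 µM cantharidin control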
Target sequence (P53041 whole entry, looked up): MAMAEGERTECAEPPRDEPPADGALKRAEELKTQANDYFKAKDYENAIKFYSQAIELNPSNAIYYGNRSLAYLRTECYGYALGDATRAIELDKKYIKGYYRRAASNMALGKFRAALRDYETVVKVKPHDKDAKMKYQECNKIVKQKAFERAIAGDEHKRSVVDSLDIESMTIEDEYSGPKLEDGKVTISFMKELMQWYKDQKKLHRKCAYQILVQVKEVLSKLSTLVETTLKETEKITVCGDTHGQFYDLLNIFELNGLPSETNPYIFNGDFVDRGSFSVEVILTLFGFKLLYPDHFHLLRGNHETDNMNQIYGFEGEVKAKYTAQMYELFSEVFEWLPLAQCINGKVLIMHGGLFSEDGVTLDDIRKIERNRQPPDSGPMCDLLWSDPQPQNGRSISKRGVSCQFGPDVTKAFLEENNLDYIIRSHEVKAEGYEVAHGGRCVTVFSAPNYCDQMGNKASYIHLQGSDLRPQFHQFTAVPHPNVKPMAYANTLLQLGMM
T cruzi repl = blocks replication of Trypanosoma cruzi | inhibition, % (concentration not given with the values) | T. cruzi beta-gal in NIH3T3, luminescence, 90 h | AID 1885 | actives 1.4% (n = 300,000);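 active means mean inhibition across valid replicates above about 55%, limit read from the data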;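 further: signal also drops with host cell toxicity which is not excluded here; 0% = plate median of DMSO wells and 100% = zero luminescence signal; higher percent means less beta-gal luminescence so fewer parasites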
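Incubation – ≥90 h infection period, 3 h prior cell attachment · System – NIH/3T3 fibroblasts plus reporter T. cruzi · Doses – compound pinned at 50 nL/well, DMSO · Read-out basis – percent inhibition of parasite-derived β-gal signal · Signal – luminescent β-galactosidase signal after 60 min lysis · Also added – 5000 T. cruzi trypomastigotes/well · Medium – Low-serum DMEM with 2% FBS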
p-CIP stab down = lowers stability of the mouse p/CIP coactivator protein | Q05BA5 | decrease of EGFP signal, % at 10 µM | actives 0.01% (n = 290,000) | AID 1984 | F442A p/CIP-EGFP cells, EGFP fluorescence, 16 h;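 active means EGFP signal decrease of at least 30% at 10 µM or well 3 SD below plate mean, unless failing retest; inactive means the rest, including hits failing retest or dose response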
GASC-1 inh = blocks human GASC-1 demethylase activity; actives 0.069% (n = 330,000); AID 2099; inhibition, % at 2.35 µM; Q9H3R0; GST-JMJD2C(1-420) H3K9me3 demethylation, DELFIA europium;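 active means more than half of a compound's replicate wells show inhibition beyond 50%, single wells judged on their own value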;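 further: signal counts dimethyl H3K9 product captured on neutravidin plate; 0% = median of DMSO wells and 100% = 0.3 times that DMSO median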
Fh CTSL1 inh = blocks F. hepatica cathepsin L1 in PFM18AAP counter-screen. recombinant F. hepatica cathepsin L1, Z-Leu-Arg-MCA fluorescence. actives 0.49% (n = 300,000). inhibition, % at 5.96 µM;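 active means inhibition above the mean of all tested compounds plus 3 SD, set per screening campaign, cut at about 17% in these data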;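 further: 0% = plate median of test compound wells and 100% = 1 µM Z-Phe-Ala-diazomethylketone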
* = called active by the depositor; u = inconclusive; x = no result shown.

SMILES	H9c2 protect	PP5 inh	T cruzi repl	p-CIP stab down	GASC-1 inh	Fh CTSL1 inh
CCN(CC)CCN(C(=O)c1ccc(Br)s1)c1nc2cc3c(cc2s1)OCO3	-3	4	29	-6	3	2
CC(C)c1ccc(-c2cc(C(=O)N3N=C(C(F)F)CC3(O)C(F)F)c3ccccc3n2)cc1 (configuration not stated)	-22	1	69*	4	-9	5
CC(=O)N1CCc2cc(S(=O)(=O)CCC(=O)NCc3ccc4c(c3)OCO4)ccc21	-8	4	-19	-6	36	18*
CN(C)CCCNCC(=O)c1c(-c2ccccc2)n(C)c2ccccc12	2	2	29	1	-17	-1
Cc1ccc(-c2nc3c(c(SCC(=O)N4CCOCC4)n2)Cc2c(CO)cnc(C)c2O3)cc1	36	-2	2	4	6	6
CCc1cc(C(=O)NNC(=O)CCl)sc1C	2	0	-14	2	8	90*
CC1=CC(C)[C@H](/C=N/n2c(=O)[nH]c3c([nH]c4ccc(Br)cc43)c2=O)C(C)C1 (some centres not stated)	25	4	64*	7	-2	-2
COc1cc(C(=O)Nc2nc(-c3ccc(F)cc3)cs2)ccc1OCC(=O)N1CCOCC1	8	2	60*	-9	3	-4
COc1ccc(N2CCN(C(=O)COC(=O)[C@@H](NC(=O)c3ccccc3Cl)C(C)C)CC2)cc1	1	x	x	x	x	x
COc1cccc(/C=N/NC(=O)CNC(=O)c2cccs2)c1O	63*	0	3	-9	35	1
CCOC(=O)c1c(NC(=O)CC)sc2c1CCN(Cc1ccccc1)C2	-9	5	44	3	3	-4
CCn1cc(C2Nc3ccccc3C(=O)N2O)c(C)n1 (configuration not stated)	1	0	-2	-8	-5	-1
CC1(C)NC(=O)N(CCCC(=O)Nc2ccc(C(F)(F)F)cc2)C1=O	0	2	x	x	x	x
O=C(COc1ccccc1Cl)Nc1ccc(N2CCN(C(=O)c3ccccc3)CC2)cc1	5	2	27	-19	0	4
COc1ccc(C2CC(c3ccccc3)=NN2c2ccc(S(N)(=O)=O)cc2)cc1 (configuration not stated)	3	1	57*	-16	0	0
CCS(=O)(=O)c1ncc(Cl)c(C(=O)Nc2ccc(C)cc2)n1	-20	5	79*	-11	10	-3
COc1ccc(-c2[nH]ncc2-c2ccc(Cl)cc2)c(O)c1	-6	7	-6	2	-3	17*
O=C(COC(=O)c1ccc[nH]c1=O)NCCc1ccc(Cl)cc1Cl	-6	3	1	-3	-12	18*
CC1CCCC(NC(=O)CN(C)CC(=O)Nc2ccc(F)cc2)C1C (configuration not stated)	2	3	x	x	3	x
CCC12CN3CC(CC)(CN(C1)C3c1ccc([N+](=O)[O-])o1)C2=O (configuration not stated)	12	3	60*	-15	21	0
CCOC(=O)Nc1ccc2c(c1)N(C(=O)CN1CCN(C)CC1)c1ccccc1S2	4	6	71*	9	121	-2
CCN(CC)CCCNc1nc2ccccc2c2nc(-c3ccncc3)nn12	19	0	45	3	15	2
Cc1cc(C)nc(SC2c3cccc4cccc(c34)C2NS(=O)(=O)c2ccccc2)n1 (configuration not stated)	-4	4	57*	7	-9	-1
Cc1c(C(=O)N(CC(C)C)c2c(N)n(Cc3ccccc3)c(=O)[nH]c2=O)sc2nc3n(c(=O)c12)CCC3	0	1	3	x	22	6
COc1cccc(-c2nnc(NC(=O)c3ccc(Cl)s3)o2)c1	58*	-1	34	-11	1	2
SMILES	H9c2 protect	PP5 inh	T cruzi repl	p-CIP stab down	GASC-1 inh	Fh CTSL1 inh
Clc1ccc(OCCOCCN2CCc3ccccc3C2)c(Cl)c1	-3	1	59*	-5	-4	-2
N#Cc1ccccc1NC(=O)c1ccccc1OCC(=O)Nc1ccc2c(c1)oc1ccccc12	-6	4	61*	x	-5	-1
C/C(=N\NC(=O)c1nnn(-c2nonc2N)c1CSc1ccc(C)cc1)c1cccnc1	55*	x	x	x	x	x
CC(=O)Nc1ccc(S(=O)(=O)N2CCN(S(=O)(=O)c3ccc(NC(C)=O)cc3)CC2)cc1	-6	x	-8	9	3	x
Cn1c(=O)n(C)c2cc(N3CCCCC3)c(NC(=O)c3ccccc3)cc21	13	0	4	-3	6	-1
O=C(NNc1nc2ccc(F)cc2s1)c1cccc(F)c1	4	3	67*	-4	8	2
CCOC(=O)c1ccccc1NC(=O)CSc1ccc(-c2ccccn2)nn1	57*	5	24	-1	1	-6
Clc1ccccc1OCCCn1ccnc1	2	-1	1	10	1	1
Cc1cccc(CN(C)CCc2ccccn2)c1	-2	1	61*	-4	-7	4
CN1OC[C@@H]2CN(S(=O)(=O)c3cccc(C(F)(F)F)c3)[C@H](c3ccc(N4CCCCC4)cc3)C[C@@H]21	2	x	x	x	x	x
Cc1cc(NC(=O)CN2C(=O)NC(C)(c3ccc(Cl)cc3Cl)C2=O)no1 (configuration not stated)	4	x	x	x	-6	x
C/C(=N\Nc1cc(C)nc(-c2ccccc2O)n1)c1ccccc1	26	4	u	-16	-25	0
CC(C)C(NC(=O)c1ccco1)C(=O)NCC(c1ccco1)N1CCCCC1 (configuration not stated)	1	-4	-5	-7	10	79*
COc1ccc(-c2cc(NC=O)c3ncc(-c4cccc(C(F)(F)F)c4)n3c2)cc1OC	17	x	x	x	x	x
O=C(Cc1ccccc1Cl)NC1(O)C(=O)c2ccccc2C1=O	-3	4	-1	-5	35	26*
O=C(C1CCCCC1)N1CCC2CC1c1cc(Cl)ccc12 (configuration not stated)	7	x	x	x	x	x
CCc1nc2c(OCc3c(C)noc3C)cccn2c1N(C)C(=O)C(C)C	10	x	x	x	x	x
Cc1onc(-c2ccccc2)c1C(=O)NC(=S)NNC(=O)c1ccccc1O	60*	1	-14	-5	9	4
Cc1nc2ccc(C(=O)N/N=C/c3ccccc3O)cc2[nH]1	45	0	-9	-5	-23	2
COc1ccc(OC)c(N(C)S(=O)(=O)c2ccc3c(c2)N(C(C)=O)CCO3)c1	6	3	5	8	4	-2
Nc1nnc(SC2CC(=O)N(c3ccccc3)C2=O)s1 (configuration not stated)	-38	1	28	-10	57*	0
CNC(=O)COC(=O)/C=C/c1cn(-c2ccccc2)nc1-c1ccc(C)o1	56*	0	12	1	8	-7

High-throughput results from PubChem BioAssay.
